An excerpt weighted towards active compounds, which were near 2.4% of everything screened.
PP5 primary = PP5 phosphatase inhibitors, primary screen, biochemical, fluorescence; Serine/threonine-protein phosphatase 5 (Homo sapiens), P53041; purified PP5c, OMFP substrate fluorescence; 0.18% of 320,000 active; inhibition, % at 6.7 µM;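 active = inhibition above the campaign's mean inhibition across all tested compounds plus 3 SD, cut at about 9.5% in these data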
pCIP destab = p/CIP-EGFP fusion destabilizers, primary screen, fluorescence, F442A cells. Q05BA5. decrease of EGFP signal, % at 10 µM. 16 h. 0.01% of 290,000 active;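 active = EGFP signal decrease of at least 30% at 10 µM or well 3 SD below plate mean, unless failing retest; inactive = the rest, including hits failing retest or dose response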
H9c2 protect = cardioprotection against H2O2-induced cell death, primary screen, uHTS, H9c2 cells, ATPLite luminescence | H9c2 cardiomyocytes, H2O2 injury protection, 2 h | protection from H2O2 cell death, % at 20 µM | 0.63% of 360,000 active | AID 588492, 2011;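 active = compounds giving at least 50% protection of heart cells from peroxide-induced death in the single-dose screen, raw or plate-pattern-corrected value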
T cruzi inh = inhibitors of intracellular T. cruzi growth, primary screen, luminescence, NIH3T3 host cells; T. cruzi beta-gal in NIH3T3, 90 h; inhibition, % (no concentration beside the values); 1.4% of 300,000 active; AID 1885, 2009;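 active = mean inhibition across valid replicates above about 55%, limit read from the data; inconclusive = mean below that limit but half or more replicates reach it; inactive = mean below it, under half of replicates reach it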;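 also: signal also drops with host cell toxicity which is not excluded here; higher percent means less beta-gal luminescence so fewer parasites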
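System: NIH/3T3 fibroblasts plus reporter T. cruzi. Medium: DMEM plus 2% FBS. Probe or stimulus: 5000 reporter trypomastigotes per well. Compound: single 50 nL compound addition per well in DMSO. Incubation: co-culture of at least 90 h after 3 h attachment. Detection: GalScreen β-gal luminescence, detergent lysis, 60 min. Evaluation: parasite load inhibition, %.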
Fh CTSL1 inh = Fasciola hepatica cathepsin L1 inhibitors, primary screen, counter-screen for PFM18AAP inhibitor project, biochemical, QFRET, fluorogenic peptide substrate | inhibition, % at 5.96 µM | recombinant F. hepatica cathepsin L1, Z-Leu-Arg-MCA fluorescence | 0.49% of 300,000 active;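 active = inhibition above the mean of all tested compounds plus 3 SD, set per screening campaign, cut at about 17% in these data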
GASC-1 inh = inhibitors of GASC-1 histone demethylase, primary screen, biochemical, fluorescence, DELFIA europium. AID 2099, 2009. GST-JMJD2C(1-420) H3K9me3 demethylation. Lysine-specific demethylase 4C (Homo sapiens), Q9H3R0. 0.069% of 330,000 active. inhibition, % at 2.35 µM;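 active = more than half of a compound's replicate wells show inhibition beyond 50%, single wells judged on their own value; inconclusive = some, but no more than half, of replicates pass 50% inhibition; inactive = no replicate passes 50% inhibition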;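 also: signal counts dimethyl H3K9 product captured on neutravidin plate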
Target sequence (Q9H3R0 1-420 limits assumed): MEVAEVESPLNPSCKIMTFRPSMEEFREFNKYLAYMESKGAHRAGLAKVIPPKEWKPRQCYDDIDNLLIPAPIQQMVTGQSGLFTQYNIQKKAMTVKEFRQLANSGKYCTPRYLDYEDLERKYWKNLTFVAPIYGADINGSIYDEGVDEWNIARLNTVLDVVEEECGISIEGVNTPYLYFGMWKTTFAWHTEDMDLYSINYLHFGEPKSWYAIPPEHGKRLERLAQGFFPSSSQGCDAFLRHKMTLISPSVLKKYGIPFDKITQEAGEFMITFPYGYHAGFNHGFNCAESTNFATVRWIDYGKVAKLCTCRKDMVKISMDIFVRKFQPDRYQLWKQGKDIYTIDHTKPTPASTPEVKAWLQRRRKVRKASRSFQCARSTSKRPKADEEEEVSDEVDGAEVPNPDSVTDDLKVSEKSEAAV
Large screens that a line does not name were inactive.

CNC(=S)N(Cc1ccco1)Cc1cc2cc(OC)ccc2[nH]c1=O	none
COc1cccc(NC(=O)Cn2c(=O)n(CCC(=O)NC3CCN(Cc4ccccc4)CC3)c(=O)c3ccccc32)c1	none
COc1cccc(C(=O)NNC2OC(CO)C(O)C2O)c1 (stereo not drawn)	Fh CTSL1 inh 19
N#Cc1ccccc1S(=O)(=O)N1CCN(C(=O)c2cc(=O)[nH]c3ccccc23)CC1	none (no result: pCIP destab, T cruzi inh, Fh CTSL1 inh)
O=C(N/N=C(\Cc1ncc[nH]1)c1ccccc1)c1ccccc1	T cruzi inh 73.5 (no result: H9c2 protect)
O=C(N/N=C\c1ccccn1)c1cccc(C(=O)N/N=C\c2ccccn2)n1	H9c2 protect 53.9 (no result: pCIP destab)
Cn1c(CC(=O)Nc2ccccc2Cl)nnc1SCC(=O)NC1CCCCC1	none
COc1cccc(C(NC(C)=O)c2ccc3cccnc3c2O)c1 (stereo not drawn)	T cruzi inh 56.5
O=C(C[C@H]1C/C=C\CC[C@H](Cc2ccc(F)cc2)C(=O)O[C@@H](c2ccccc2)CNC1=O)N[C@H](CO)Cc1ccccc1	H9c2 protect 50.7 (no result: PP5 primary, pCIP destab, T cruzi inh, Fh CTSL1 inh)
CCCCN(C=O)c1c(CC)nc2ccc(C(=O)N(C)Cc3ccccc3)cn12	none (no result: PP5 primary, pCIP destab, T cruzi inh, Fh CTSL1 inh, GASC-1 inh)
O=C(Nc1nc(-c2ccccn2)cs1)c1cc(S(=O)(=O)N2CCOCC2)ccc1F	H9c2 protect 59.1 (no result: pCIP destab, T cruzi inh, Fh CTSL1 inh, GASC-1 inh)
CCOc1ccccc1NC(=O)c1oc2ccccc2c1NC(=O)C1CCCO1 (stereo not drawn)	H9c2 protect 52, Fh CTSL1 inh 18
COc1ccc(/C=C2\CCCc3c2nc2ccccc2c3C(=O)OCC(=O)c2c(N)n(C)c(=O)n(C)c2=O)cc1	T cruzi inh 68 (no result: H9c2 protect)
CCC(Oc1ccccc1)C(=O)Nc1ccccc1C(=O)N1CCCCC1 (stereo not drawn)	H9c2 protect 50
O=[N+]([O-])c1ccc(CN2CCN(c3ccc(Cl)cc3)CC2)o1	T cruzi inh 59
Cc1cccc(NC(=O)c2cccc(Cn3cc(Br)c([N+](=O)[O-])n3)c2)c1C	T cruzi inh 58
COc1ccc(OCCC(=O)Nc2nccs2)cc1	none
Cc1ccc(Cl)cc1N1CCN(C(=O)C(C)n2ncn3cccc3c2=O)CC1 (stereo not drawn)	none
Cc1ccc2[nH]c(=O)c(CN(CCCN3CCOCC3)C(=O)Nc3ccc(Cl)cc3)cc2c1	H9c2 protect 50
Cc1ccc(CSc2cc(C)[nH]c(=O)n2)cc1	none
COCCn1c(C2CCCCC2)nc2sc3ccccc3c(=O)c2c1=O	T cruzi inh 55
CN(C)CCNC(=O)C1(C)Cc2c(-c3cccc(C(F)(F)F)c3)ccnc2O1 (stereo not drawn)	none (no result: PP5 primary, pCIP destab, T cruzi inh, Fh CTSL1 inh, GASC-1 inh)
O=C(O)CCC(C(=O)O)N1C(=O)C2C3CCC(C3)C2C1=O (stereo not drawn)	none (no result: PP5 primary, pCIP destab, T cruzi inh, Fh CTSL1 inh, GASC-1 inh)
CC1CCCN(C(=O)CSc2nnc(-c3ccco3)n2C)C1 (stereo not drawn)	none
CC(Sc1nnnn1C)C(=O)Nc1ncc(Cl)cc1Cl (stereo not drawn)	none (no result: pCIP destab, T cruzi inh, Fh CTSL1 inh)
CC(=O)Oc1cc2oc(=O)cc(C)c2cc1OC(C)=O	none
CC(=O)O[C@H]1C(=O)[C@@]2(C)[C@H]([C@H](OC(=O)c3ccccc3)[C@]3(O)C[C@H](OC(=O)[C@H](O)C(NC(=O)c4ccccc4)c4ccccc4)C(C)=C1C3(C)C)[C@]1(OC(C)=O)CO[C@@H]1C[C@@H]2O (stereo partly drawn)	none
CC(C)(C)c1csc(NNC(=O)c2ccc(Br)cc2)n1	H9c2 protect 55
CC(C)(C)OC(=O)CNC(=O)c1[nH]cnc1C(=O)NC(c1ccccc1)c1ccccc1	H9c2 protect 59
COc1cc(C(CCN2CCCC2)c2c(OC)cc(OC)c3c(-c4ccccc4)cc(=O)oc23)cc(OC)c1OC (stereo not drawn)	T cruzi inh 57.6
O=C(Nc1ccc2c(c1)OCCO2)c1cccc2nc3ccccc3nc12	T cruzi inh 65.3
CCSc1nc2sc3c(c2c(=O)[nH]1)CCCC3	none
C[C@]12CCC(O)CC1=CCC1C2CC[C@]2(C)/C(=N\NC(N)=S)CCC12 (stereo partly drawn)	T cruzi inh 65.8
COC(=O)CSc1nnc([C@H](CC(C)C)NC(=O)OC(C)(C)C)o1	Fh CTSL1 inh 52
CC(C)Cc1nc2oc3c(NCC4CCCO4)ncnc3c2c2c1CCC2 (stereo not drawn)	H9c2 protect 73
Cc1cccc(NC(=O)c2cc3ccccc3oc2=O)c1	none
COc1ccc(/C=C/C(=O)NC(=S)NNC(=O)c2cccnc2)cc1	none
COc1cccc(CNC(=O)CCC2CCCN(C/C=C/c3ccccc3OC)C2)c1 (stereo not drawn)	T cruzi inh 66.1
COc1ccc(C(=O)NCCNc2nc3ccc(C)cc3cc2C#N)cc1	GASC-1 inh inconclusive
Cc1ccc(NC(=O)CSc2nnc([C@H](C)NC(=O)OC(C)(C)C)o2)c(C)c1	none
COc1ccc(OC)c(CC(=O)N2CCc3cc(OC)c(OC)cc3C2)c1	none
CCCCOc1ccc(-c2nc(/C=N/c3nccs3)c(O)o2)cc1	none
O=C(CCC(=O)N1CCN(c2ccccn2)CC1)c1ccc(Cl)s1	none (no result: pCIP destab, T cruzi inh, Fh CTSL1 inh)
O=C(Cn1cnc2cc([N+](=O)[O-])ccc2c1=O)Nc1ccc(Br)cc1	T cruzi inh 67.9
COc1c(O)cccc1/C=N/NC(=O)Cn1ccnc1C	H9c2 protect 57, T cruzi inh inconclusive
NC(=O)C1(N2CCCCC2)CCN(c2nc(-c3ccc(Br)cc3)cs2)CC1	T cruzi inh 60
O=C(OCc1nnc(-c2ccccc2)o1)c1cc([N+](=O)[O-])ccc1Cl	none
CCOC(=O)C(C(=O)OCC)N(C#N)c1nc(N(C)C)nc(N(C)C)n1	Fh CTSL1 inh 65
Cc1nc2ccccc2c(=O)n1/N=C/c1ccc(N(C)C)cc1	none
Cc1ccsc1C(=O)OCc1nc2ccccc2c(=O)[nH]1	GASC-1 inh 103
O=C(CSc1nccc(-c2cccs2)n1)Nc1cccc(Cl)c1	none
COc1cc(/C=N/NC(=O)c2ccncc2)ccc1OC(=O)c1ccccc1Cl	H9c2 protect 74.0
N#C/C(=C\c1ccc(O)c(O)c1)C(=O)NCCCc1ccccc1	H9c2 protect 88.7
O=C1C(Nc2ccccc2)=C/C(=N/S(=O)(=O)c2cccs2)c2ccccc21	T cruzi inh 60, Fh CTSL1 inh 82 (no result: pCIP destab)
Cc1ccccc1OCC(=O)Nc1nc(-c2ccncc2)cs1	none (no result: pCIP destab, T cruzi inh, Fh CTSL1 inh)
O=C(Cn1cnc2cc([N+](=O)[O-])ccc2c1=O)Nc1ccccc1-c1ccccc1	T cruzi inh 58.1
O=c1[nH]c2ccccc2nc1-c1ccccc1	none
O=C(N/N=C/c1ccc(-c2ccc([N+](=O)[O-])cc2)o1)C(O)c1ccccc1 (stereo not drawn)	none
Oc1c(C(c2ccc(Cl)cc2)N2CCCC2)cc(Cl)c2cccnc12 (stereo not drawn)	H9c2 protect 72, T cruzi inh 70
COc1ccc(C(=O)Oc2cc(C)c(CN3CCOCC3)cc2C)cc1OC	none
CCCCOc1ccc(C(=O)NCC(=O)N(C)Cc2nc3ccccc3c(=O)[nH]2)cc1	H9c2 protect 54 (no result: pCIP destab, T cruzi inh, Fh CTSL1 inh)

Screening data from PubChem.
